From ChEMBL document CHEMBL3425438, “Investigation of (E)-3-[4-(2-Oxo-3-aryl-chromen-4-yl)oxyphenyl]acrylic Acids as Oral Selective Estrogen Receptor Down-Regulators” (J Med Chem, 2015)
In brackets after ≈: the same amount, converted by molar mass.

Columns and labels:
[1] = target: T1, Estrogen receptor (Homo sapiens, UniProt P03372); assay: Binding affinity to ER alpha (unknown origin) by LanthaScreen TR-FRET competitive binding assay
T1 sequence (P03372 whole entry): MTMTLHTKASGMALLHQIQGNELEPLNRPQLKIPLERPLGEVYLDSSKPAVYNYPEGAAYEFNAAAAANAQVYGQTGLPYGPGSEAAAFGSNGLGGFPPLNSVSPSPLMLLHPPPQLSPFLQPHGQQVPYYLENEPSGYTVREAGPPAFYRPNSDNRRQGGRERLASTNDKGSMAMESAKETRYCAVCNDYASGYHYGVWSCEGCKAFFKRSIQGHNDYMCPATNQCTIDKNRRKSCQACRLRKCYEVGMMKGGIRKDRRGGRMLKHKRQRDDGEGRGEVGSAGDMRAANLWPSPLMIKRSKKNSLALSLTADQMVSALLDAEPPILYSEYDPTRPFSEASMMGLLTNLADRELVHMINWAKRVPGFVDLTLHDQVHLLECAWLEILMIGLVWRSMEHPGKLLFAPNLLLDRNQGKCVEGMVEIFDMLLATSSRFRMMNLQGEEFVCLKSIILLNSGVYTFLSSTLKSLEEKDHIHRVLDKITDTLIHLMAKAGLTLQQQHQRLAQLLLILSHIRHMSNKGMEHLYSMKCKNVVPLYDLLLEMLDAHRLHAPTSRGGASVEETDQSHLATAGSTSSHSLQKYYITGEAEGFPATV
Procedure, shortened: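 LanthaScreen TR-FRET ERα competitive binding; 12-point half-log concentration response; TR-FRET emission ratio read on microplate reader; IC50 reported.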

[2] = target: T1, Estrogen receptor; assay: Suppression of ER alpha in human MCF7 cells after 24 hrs by immunostaining analysis; format: cell-based
[3] = target: T1, Estrogen receptor; assay: Antagonist activity at ER alpha in human MCF7 cells assessed as inhibition of estradiol-induced PR expression treated for 24 hrs after incubation with estradiol for 30 mins by laser scanning imaging cytometer analysis; format: cell-based
[4] = tested on: MCF7; assay: Inhibition of cell proliferation in human MCF7 cells after 7 days by laser scanning imaging cytometer analysis; format: functional, cell-based; settings: MCF7, 168 h
Procedure, shortened: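 MCF-7 cells plated in reduced-serum medium the day before; concentration response for 7 days; cell number by nucleic acid stain, read on laser scanning imaging cytometer; EC50 for decrease in proliferation.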

[5] = Octanol-buffer partition coefficient, log D of the compound at ratio of 1:100 at pH 7.4 by shake-flask method; format: physicochemical
[6] = Dissociation constant, pKa of the compound by potentiometric analysis […] phenol; format: physicochemical
Procedure, shortened: (§1)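 pKa (acid and phenol) by potentiometric titration.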

[7] = Thermodynamic solubility of the compound in 0.1 M aqueous phosphate buffer at 25 degC at pH 7.4 after 24 hrs; format: physicochemical; settings: read-out: Therm_solubility
[8] = target: Voltage-gated inwardly rectifying potassium channel KCNH2 (Homo sapiens, UniProt Q12809); assay: Inhibition of hERG channel by electrophysiology; format: toxicity
[9] = Apparent permeability from apical to basolateral side in human Caco2 cells; format: ADME, cell-based; settings: Caco-2
[10] = Free plasma concentration in human by LC-UV-MS analysis; format: ADME, cell-free
Procedure, shortened: (§2)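 Equilibrium dialysis in plasma of the matching species at 37 °C; free and bound concentrations quantified by LC-UV-MS; reported as % free.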

[11] = Free plasma concentration in mouse by LC-UV-MS analysis; format: ADME, cell-free; procedure, shortened: as §2
[12] = Free plasma concentration in rat by LC-UV-MS analysis; format: ADME, cell-free; procedure, shortened: as §2
[13] = Intrinsic clearance in human hepatocytes measured per 10^6 cells; format: ADME, cell-based, Hepatocyte; settings: read-out: CLH
[14] = Intrinsic clearance in mouse hepatocytes measured per 10^6 cells; format: ADME, cell-based, Hepatocyte; settings: read-out: CLH
[15] = Intrinsic clearance in rat hepatocytes measured per 10^6 cells; format: ADME, cell-based, Hepatocyte; settings: read-out: CLH
[16] = Clearance in Alderley Park Han Wistar rat at 0.5 mg/kg, iv; format: ADME, organism-based; set-up: dose 0.5 mg/kg, route intravenous; settings: in vivo
[17] = Volume of distribution at steady state in Alderley Park Han Wistar rat at 0.5 mg/kg, iv; format: ADME, organism-based; set-up: dose 0.5 mg/kg, route intravenous; settings: in vivo, read-out: Vdss
Procedure, shortened: (§3)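 Fed CD-1 mice or Alderley Park Han Wistar rats, two animals per study; IV 0.5 mg/kg as aqueous solution of DMSO and cyclodextrin; clearance and Vss derived.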

[18] = Oral bioavailability in Alderley Park Han Wistar rat at 50 mg/kg using HPMC/tween suspension; format: ADME, organism-based; settings: in vivo
Procedure, shortened: (§4)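 Fed Han Wistar rats, two per study; oral HPMC/tween suspension at 1, 5 or 50 mg/kg as stated per line; IV reference 0.5 mg/kg in aqueous DMSO/cyclodextrin.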

[19] = Drug metabolism in rat hepatocytes assessed as formation of glucuronide conjugates by LC-UV-MS analysis; format: ADME, cell-based, Hepatocyte
[20] = Drug metabolism in rat hepatocytes assessed as formation of sulphate metabolite by LC-UV-MS analysis; format: ADME, cell-based, Hepatocyte
[21] = Drug metabolism in rat hepatocytes assessed as formation of acyl glucuronide conjugates by LC-UV-MS analysis; format: ADME, cell-based, Hepatocyte
[22] = Dissociation constant, pKa of the compound in acidic medium by potentiometric analysis; format: physicochemical; procedure, shortened: as §1
[23] = Clearance in CD-1 mouse at 0.5 mg/kg, iv; format: ADME, organism-based; set-up: dose 0.5 mg/kg, route intravenous; settings: in vivo
[24] = Volume of distribution at steady state in CD-1 mouse at 0.5 mg/kg, iv; format: ADME, organism-based; set-up: dose 0.5 mg/kg, route intravenous; settings: in vivo, read-out: Vdss; procedure, shortened: as §3
[25] = Oral bioavailability in CD-1 mouse at 20 mg/kg using propylene glycol suspension; format: ADME, organism-based; settings: in vivo
Procedure, shortened: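 Fed CD-1 mice, two per study; oral 20 mg/kg propylene glycol suspension; IV reference 0.5 mg/kg aqueous DMSO/cyclodextrin.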

[26] = Oral bioavailability in Alderley Park Han Wistar rat at 2 mg/kg using propylene glycol solution; format: ADME, organism-based; settings: in vivo
Procedure, shortened: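 Fed Han Wistar rats, two per study; oral 2 mg/kg propylene glycol solution; IV reference 0.5 mg/kg aqueous DMSO/cyclodextrin.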

[27] = Oral bioavailability in Alderley Park Han Wistar rat at 5 mg/kg using HPMC/tween suspension; format: ADME, organism-based; settings: in vivo; procedure, shortened: as §4
[28] = Oral bioavailability in CD-1 mouse at 50 mg/kg using 0.5% polysorbate suspension; format: ADME, organism-based; settings: in vivo
Procedure, shortened: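 Fed CD-1 mice, two per study; oral 50 mg/kg 0.5% polysorbate suspension; IV reference 0.5 mg/kg aqueous DMSO/cyclodextrin.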

[29] = Oral bioavailability in Alderley Park Han Wistar rat at 1 mg/kg using 5% DMSO, 95% of a 30% aqueous cyclodextrin solution; format: ADME, organism-based; settings: in vivo
Procedure, shortened: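 Fed Han Wistar rats, two per study; oral 1 mg/kg solution in 5% DMSO, 95% of a 30% aqueous cyclodextrin solution; IV reference 0.5 mg/kg in aqueous DMSO/cyclodextrin.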

[30] = Drug metabolism in rat hepatocytes assessed as oxidation metabolite formation by LC-UV-MS analysis; format: ADME, cell-based, Hepatocyte

Sequence of Voltage-gated inwardly rectifying potassium channel KCNH2 (Q12809 whole entry): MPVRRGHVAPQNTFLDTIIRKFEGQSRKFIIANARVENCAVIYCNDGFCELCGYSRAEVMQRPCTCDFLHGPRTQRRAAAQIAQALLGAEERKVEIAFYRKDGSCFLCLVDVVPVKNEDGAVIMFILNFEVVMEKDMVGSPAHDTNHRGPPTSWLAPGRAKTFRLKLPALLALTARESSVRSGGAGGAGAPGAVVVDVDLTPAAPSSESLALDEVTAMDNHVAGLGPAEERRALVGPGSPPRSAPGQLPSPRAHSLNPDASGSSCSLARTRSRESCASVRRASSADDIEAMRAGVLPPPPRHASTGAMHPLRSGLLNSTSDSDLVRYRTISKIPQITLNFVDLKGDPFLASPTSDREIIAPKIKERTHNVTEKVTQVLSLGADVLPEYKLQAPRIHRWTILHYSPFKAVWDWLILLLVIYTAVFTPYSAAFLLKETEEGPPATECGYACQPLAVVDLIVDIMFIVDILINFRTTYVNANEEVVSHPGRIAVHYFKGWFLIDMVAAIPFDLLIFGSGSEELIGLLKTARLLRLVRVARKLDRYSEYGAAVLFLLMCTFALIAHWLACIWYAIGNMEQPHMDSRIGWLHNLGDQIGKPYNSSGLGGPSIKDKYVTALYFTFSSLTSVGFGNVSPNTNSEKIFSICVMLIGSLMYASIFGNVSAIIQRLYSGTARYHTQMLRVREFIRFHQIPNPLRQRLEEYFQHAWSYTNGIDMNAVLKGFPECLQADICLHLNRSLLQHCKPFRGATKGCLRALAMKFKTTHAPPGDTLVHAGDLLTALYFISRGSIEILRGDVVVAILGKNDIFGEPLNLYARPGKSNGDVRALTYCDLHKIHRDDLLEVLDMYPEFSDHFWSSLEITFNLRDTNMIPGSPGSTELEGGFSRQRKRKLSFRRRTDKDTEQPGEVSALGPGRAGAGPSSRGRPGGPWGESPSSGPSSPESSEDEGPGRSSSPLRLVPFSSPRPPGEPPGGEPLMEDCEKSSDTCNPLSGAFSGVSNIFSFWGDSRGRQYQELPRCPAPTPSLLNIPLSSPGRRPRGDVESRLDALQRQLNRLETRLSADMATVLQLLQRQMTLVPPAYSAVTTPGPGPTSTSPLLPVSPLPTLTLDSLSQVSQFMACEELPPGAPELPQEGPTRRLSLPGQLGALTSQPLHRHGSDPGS

Compound | IC50 [1] [nM] | IC50 [2] [nM] | IC50 [3] [nM] | EC50 [4] [nM] | logD [5] | pKa [6] | solubility thermodynamic at 24 h [7] [µM] | Papp A→B [9] [×10⁻⁶ cm/s] | fraction unbound [10] | fraction unbound [11] | fraction unbound [12] | hepatocyte CLint [13] [µL/min/1e6 cells] | hepatocyte CLint [14] [µL/min/1e6 cells] | hepatocyte CLint [15] [µL/min/1e6 cells] | clearance [16] [mL/min/kg] | Vd [17] [L/kg] | Vd [24] [L/kg] | further results
Cc1cc(OC(F)(F)F)ccc1-c1c(Oc2ccc(/C=C/C(=O)O)cc2)c2ccc(O)cc2oc1=O | 0.5 | 2.7 | 3.9 | < 0.1 | 2.1 | 8.2 | 97 (≈ 48.3 µg/mL) | 15 | 0.0012 | 0.0084 | 0.0037 | 11 | 9 | 41 | 38 | 0.7 | – | IC50 [8]: > 100 µM; bioavailability [18]: 0%
O=C(O)/C=C/c1ccc(Cc2c(-c3ccc(F)cc3)c(=O)oc3cc(O)ccc23)cc1 | 9 | 1280 | – | – | – | – | – | – | – | – | – | – | – | – | – | – | – | Drug metabolism [19]: metabolite_detected; Drug metabolism [20]: metabolite_detected; Drug metabolism [21]: metabolite_detected
O=C(O)/C=C/c1ccc(Cc2c(-c3ccccc3)c(=O)oc3cc(O)ccc23)cc1 | 8.1 | 1180 | 1500 | 260 | 1.5 | 7.7 | 470 (≈ 187 µg/mL) | 10 | 0.012 | 0.012 | 0.0098 | 18 | 87 | 120 | 67 | 1.4 | 4.7 | pKa [22]: 4.4; clearance [23]: 210 mL/min/kg; bioavailability [25]: 0%; bioavailability [26]: 0%; bioavailability [27]: 67%
CC/C(=C(\c1ccccc1)c1ccc(/C=C/C(=O)O)cc1)c1ccccc1 | – | – | – | 300 | – | – | – | – | < 0.002 | 0.064 | < 0.0001 | – | – | – | – | 0.5 | 1.1 | bioavailability [28]: 62%; bioavailability [29]: 68%
Cc1cc(F)ccc1-c1c(Cc2ccc(/C=C/C(=O)O)cc2)c2ccc(CO)cc2oc1=O | 100 | 1000 | – | – | 1.2 | – | – | – | – | – | – | 14 | – | 81 | – | – | – | Drug metabolism [30]: metabolite_detected
